An excerpt weighted towards active compounds, which were near 1.9% of everything screened.
CHRM4 PAM: CHRM4 positive allosteric modulation; CHO-K1 hM4/Gqi5, Fluo-8 calcium fluorescence, ACh EC20; 0% = ACh EC20, 100% = maximal ACh; activation, % at 3 µM; 360,000 compounds, 0.4% hits;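 active = activation above its plate's cutoff, the mean activation of sample wells plus 3 SD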
Target sequence (P08173 whole entry, looked up): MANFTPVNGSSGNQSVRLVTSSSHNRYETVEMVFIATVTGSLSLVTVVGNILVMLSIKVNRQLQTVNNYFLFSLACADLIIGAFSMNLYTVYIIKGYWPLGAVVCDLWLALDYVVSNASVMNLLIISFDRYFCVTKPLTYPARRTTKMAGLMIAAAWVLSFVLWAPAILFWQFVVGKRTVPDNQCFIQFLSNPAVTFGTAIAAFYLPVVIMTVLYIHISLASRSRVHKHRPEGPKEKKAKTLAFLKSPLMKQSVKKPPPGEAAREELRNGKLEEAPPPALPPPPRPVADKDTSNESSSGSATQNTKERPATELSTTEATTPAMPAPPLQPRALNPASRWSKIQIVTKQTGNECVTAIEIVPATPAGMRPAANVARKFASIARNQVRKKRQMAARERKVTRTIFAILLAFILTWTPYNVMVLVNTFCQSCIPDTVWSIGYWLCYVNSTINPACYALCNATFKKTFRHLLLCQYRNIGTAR
CHRM5 PAM: CHRM5 positive allosteric modulation; P08912; 360,000 compounds, 0.3% hits; CHO-K1 hM5, Fluo-8 calcium, ACh EC20 PAM; 0% = ACh EC20, 100% = ACh EC100; activation, % at 3 µM;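 active = activation above the run cutoff, the mean activation of all test compounds plus 3 SD, cut at about 18% in these data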
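Assay system: CHO-K1 hM5 cells / Incubation: Fluo-8 loading 80 min at 37 °C plus 30 min room temperature / Technique: Fluo-8 calcium dye fluorescence, kinetic read / Repeats: single replicate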
M5 ag: CHRM5 agonism in calcium assay | P08912 | CHO-K1 hM5 cells, Fluo-8 calcium fluorescence; 0% DMSO wells, 100% maximal acetylcholine response | activation, % at 3 µM | 360,000 compounds, 0.19% hits | AID 624037;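 active = activation above the run's mean over test compounds plus 3 SD, cut at about 23% in these data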;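 also: signal is peak over basal fluorescence ratio across the kinetic read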
CHRM5 antagonist: antagonists of human muscarinic M5 receptor (CHRM5). inhibition, % at 3 µM. 360,000 compounds, 0.59% hits. P08912. CHO-hM5 cells, Fluo-8 calcium fluorescence, ACh EC80. AID 624040;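 active = inhibition above a per-plate cutoff, the mean of that plate's test compounds plus 3 SD, cut at about 27% in these data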
M4 antag: antagonists of human muscarinic M4 receptor (CHRM4); P08173; CHO-hM4 cells, ACh EC80, Fluo-8 calcium fluorescence; inhibition, % at 3 µM; 360,000 compounds, 0.73% hits;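 active = inhibition above its plate's cutoff, the mean inhibition of sample wells plus 3 SD, cut at about 27% in these data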
CHRM4 agonist: CHRM4 agonism in calcium assay. P08173. CHO-K1 hM4/Gqi5, Fluo-8 calcium fluorescence; vehicle 0%, full acetylcholine response 100%. activation, % at 3 µM. 360,000 compounds, 0.14% hits. AID 624127;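 active = activation above the run mean over all test wells plus 3 SD, cut at about 32% in these data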;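 also: peak over basal fluorescence ratio per well then scaled between controls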
Each line names hits and unclear results; the compound was inactive in the other large screens.

CCOC(=O)c1ccc(N2CN(CCc3ccccc3)CNC2=S)cc1	none
Cc1ccc(S(=O)(=O)C=CS(=O)(=O)c2ccc(C)cc2)cc1	M4 antag 32
CCOCCCNC(=O)C(c1ccc(C)cc1)N(Cc1ccc2c(c1)OCO2)C(=O)CNC(C)=O (stereo not drawn)	CHRM4 PAM 24
CCOC(=O)c1c(NC(=O)CSc2nnc(-c3cccnc3)n2Cc2ccco2)sc(C)c1C	CHRM5 PAM 19
CC1=C(C(=O)OC2CCCCCC2)C(c2ccc(C)o2)C2=C(CCCC2=O)N1 (stereo not drawn)	none
CCn1c(C)cc(/C=C2\NC(=O)N(Cc3ccc(Cl)cc3)C2=O)c1C	M4 antag 31
CC1(C(=O)NCC2CCCCC2)CCN1C(=O)Cc1ccc(-c2ccccc2)cc1 (stereo not drawn)	none
COCCOc1ccc(C(F)(F)F)cc1NC(=O)c1ccccc1	none
O=C1C=C(O)c2cccc(O)c2C1=O	none
O=C(COC(=O)C1COc2ccccc2O1)Nc1cccc(Cl)c1 (stereo not drawn)	none
O=C(Nc1ccc(Cl)c([N+](=O)[O-])c1)C(Sc1ccccc1)c1ccccc1 (stereo not drawn)	CHRM5 antagonist 30
O=[N+]([O-])c1cccc(C(=NCc2ccccc2)NO)c1	none
CN1CCN(c2ccccc2/C=C2/C(=O)Nc3ccccc32)CC1	CHRM5 antagonist 83
CCC(C)(C)c1ccc(OCCCC[n+]2cccc(C)c2C)c(C(C)(C)CC)c1	CHRM5 antagonist 47, M4 antag 62
CCCOc1ccc(OC(=O)c2ccc(Br)o2)cc1	CHRM4 agonist 76
O=[N+]([O-])c1ccc(/C=N/N2CCCCC2)cc1	none
CC(NC(=O)COC(=O)c1ccc([N+](=O)[O-])s1)c1ccccc1 (stereo not drawn)	CHRM5 PAM 32
CN(C)S(=O)(=O)NCC1CCCN(Cc2cc3ccccc3s2)C1 (stereo not drawn)	none
COc1cc(NC(=O)CSc2nc3[nH]ncc3c(=O)n2-c2ccccc2)cc(OC)c1OC	none
CCOC(=O)c1c(NC(=O)CSc2nnc(-c3ccco3)o2)sc(C)c1C	CHRM4 PAM 36
COc1ccccc1CN1CCNC(=O)C1CC(=O)NC1CCCCCC1 (stereo not drawn)	none
O=C(COC(=O)c1ccc(Cl)nc1)NC1CCCCCC1	CHRM4 PAM 26
CC1(C)CC(C(CCN(Cc2ccccc2)C(=O)c2ccco2)c2ccc(F)cc2)CCO1 (stereo not drawn)	M4 antag 27
O=C(CN1C(=O)NC2(CCCC2)C1=O)NNC(=O)c1ccccc1F	none
CCN(CC)CCNC(=O)c1ccc(NC(=O)c2ccc(S(=O)(=O)N3CCCC3)cc2)cc1	none
COCCNC(=O)CN(C(=O)c1ccc(N2CCCC2)nc1)c1ccccc1	none
O=C(Nc1ccc(F)cc1)c1cc2cc(Cl)ccc2[nH]1	CHRM5 antagonist 31
CCN(CC(=O)Nc1c(F)cccc1F)C(=O)c1nn(C)c(=O)c2ccccc12	none
CCc1nc2ccc(C(=O)NCCCN3CCCC3=O)cn2c1N(C=O)CC	none
O=C(COc1ccccc1[N+](=O)[O-])c1ccccc1	none
O=[N+]([O-])c1cc2cccnc2c2ncccc12	CHRM4 PAM 12.3
Nc1ccccc1SC1CC(=O)N(c2ccc(Cl)c(Cl)c2)C1=O (stereo not drawn)	CHRM5 antagonist 28
COc1ccc(-c2csc(C(O)c3ccc(F)cc3)n2)cc1 (stereo not drawn)	CHRM4 agonist 47
Cc1occc1C(=O)NC(C)C(C)(C)C (stereo not drawn)	M4 antag 29
CCN1CCN(Cc2ccc(NC(=O)c3ccc(C)c(NC(=O)c4ccnnc4)c3)cc2C(F)(F)F)CC1	none
CN(C(=O)COC(=O)c1ccc2c(c1)OCCO2)C1CCCCC1	none
O=C(O)c1ccc(NC(=O)C2(c3ccccc3)CCCC2)cc1	none
COc1ccc(-c2cc(C(=O)N3CCN(c4ncccn4)CC3)c3ccccc3n2)c(OC)c1	none
O=S(=O)(Nc1cccc2cccnc12)c1ccccc1	M4 antag 42
CCN(CCCNC(=O)CNC(=O)c1nn(-c2ccc(OC)cc2)c(=O)c2ccccc12)c1cccc(C)c1	CHRM5 antagonist 29
CC(C)(C)N(Cc1ccccc1)C(=O)c1ccc(Br)o1	none
O=C(O)CN(c1ccccn1)S(=O)(=O)c1ccc(Cl)cc1	CHRM4 PAM 20
CCCN1CCC(=O)N(CCSc2ccc(OC)cc2)CC1	CHRM5 PAM 19
CC(Sc1ccc(S(=O)(=O)N2CCN(C)CC2)cn1)C(=O)Nc1cccc(Cl)c1Cl (stereo not drawn)	none
COc1ccc(NC(=O)CN2C(=O)NC(c3ccccc3)(c3ccccc3)C2=O)cc1OC	none
CN(C)S(=O)(=O)c1cccc(NC(=O)C2Cc3ccccc3CN2C(=O)c2ccco2)c1 (stereo not drawn)	none
CC1(C(=O)NS(=O)(=O)c2ccc(Cl)cc2)CCN1C(=O)c1ccccc1 (stereo not drawn)	none
CCCCNC(=O)CN1C(=O)CSc2ccc(S(=O)(=O)N3CCOCC3)cc21	none
O=C(COC(=O)c1cc[n+]([O-])cc1)Nc1cccc(Br)c1	none
CC(=O)c1sc(Nc2ccc(Oc3ccccc3)cc2)nc1C	M4 antag 34
COc1ccc([C@H]2N[C@]3(CCCN(Cc4ccc(Cl)cc4)C3=O)[C@H]3C(=O)N(Cc4ccccc4)C(=O)[C@@H]23)cc1	none
O=C(NN=Cc1ccccc1OC(F)F)c1cccc(S(=O)(=O)N2CCCC2)c1	none
Cc1oc2c(CN3CCOCC3)c(O)ccc2c(=O)c1-c1ccc(Br)cc1	M4 antag 38.5
CCCCN1/C(=C/c2ccc3ccccc3[n+]2CC)Sc2ccccc21	CHRM5 antagonist 39
CC1(C(=O)NCc2ccccc2)CN(S(C)(=O)=O)CC(=O)N1Cc1cccc(F)c1 (stereo not drawn)	CHRM4 PAM 24
CCN(CC)P(=O)(c1ccccc1)c1c(C)nc2ccccn12 (stereo not drawn)	none
CN(C)c1ccc(/C=C/c2nc3ccccc3c(=O)n2CCO)cc1	CHRM4 agonist 42
OC1CCN(Cc2ccc(OCc3ccccc3)cc2)CC1	none
S=C(Nc1cccc2ccccc12)NN1CCCCCC1	M4 antag 35
N#CCCn1cc(/C=N/NC(N)=S)c(-c2ccc(-c3ccccc3)cc2)n1	none
COc1ccc([N+](=O)[O-])cc1NC(=O)C(C)c1ccccc1 (stereo not drawn)	none
Cc1ccc(S(=O)(=O)NNC(=O)C2CCN(Cc3ccccc3)CC2)cc1	CHRM5 antagonist 53, M4 antag 41
